Eleven compounds from ChEMBL document CHEMBL4602716, “Development of Selective Histone Deacetylase 6 (HDAC6) Degraders Recruiting Von Hippel-Lindau (VHL) E3 Ubiquitin Ligase” (ACS Med Chem Lett, 2020) can be followed below.

Active and inactive are the calls of the source. The rule behind the calls is not given here.

The Emax is the maximal effect, on the per cent scale that the assay sets.

Holding throughout (assay type): cell-based
For experiment [1], the target named is T1, von Hippel-Lindau disease tumor suppressor/Protein deacetylase HDAC6 (Homo sapiens, UniProt Q9UBN7+P40337). Nature of the experiment: Protac activity at VHL/HDAC6 in human MM1S cells assessed as HDAC6 degradation at 100 nM measured after 6 hrs by ELISA. An outline of the steps:
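Linker-length screen. MM1S cells were treated with degraders at 100 nM for 6 h, and HDAC6 protein level was quantified by in-cell ELISA.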
In general terms: An ELISA detects its analyte on a solid surface through an enzyme-linked reagent.
Target sequence in this assay (P40337 whole entry, looked up): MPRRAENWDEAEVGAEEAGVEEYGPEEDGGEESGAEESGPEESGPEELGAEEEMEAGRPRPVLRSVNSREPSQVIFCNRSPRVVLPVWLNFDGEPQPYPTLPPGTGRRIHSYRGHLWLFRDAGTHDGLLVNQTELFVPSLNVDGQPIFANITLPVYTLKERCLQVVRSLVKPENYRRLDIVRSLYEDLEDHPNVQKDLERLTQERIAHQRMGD
Target sequence in this assay (Q9UBN7 whole entry, looked up): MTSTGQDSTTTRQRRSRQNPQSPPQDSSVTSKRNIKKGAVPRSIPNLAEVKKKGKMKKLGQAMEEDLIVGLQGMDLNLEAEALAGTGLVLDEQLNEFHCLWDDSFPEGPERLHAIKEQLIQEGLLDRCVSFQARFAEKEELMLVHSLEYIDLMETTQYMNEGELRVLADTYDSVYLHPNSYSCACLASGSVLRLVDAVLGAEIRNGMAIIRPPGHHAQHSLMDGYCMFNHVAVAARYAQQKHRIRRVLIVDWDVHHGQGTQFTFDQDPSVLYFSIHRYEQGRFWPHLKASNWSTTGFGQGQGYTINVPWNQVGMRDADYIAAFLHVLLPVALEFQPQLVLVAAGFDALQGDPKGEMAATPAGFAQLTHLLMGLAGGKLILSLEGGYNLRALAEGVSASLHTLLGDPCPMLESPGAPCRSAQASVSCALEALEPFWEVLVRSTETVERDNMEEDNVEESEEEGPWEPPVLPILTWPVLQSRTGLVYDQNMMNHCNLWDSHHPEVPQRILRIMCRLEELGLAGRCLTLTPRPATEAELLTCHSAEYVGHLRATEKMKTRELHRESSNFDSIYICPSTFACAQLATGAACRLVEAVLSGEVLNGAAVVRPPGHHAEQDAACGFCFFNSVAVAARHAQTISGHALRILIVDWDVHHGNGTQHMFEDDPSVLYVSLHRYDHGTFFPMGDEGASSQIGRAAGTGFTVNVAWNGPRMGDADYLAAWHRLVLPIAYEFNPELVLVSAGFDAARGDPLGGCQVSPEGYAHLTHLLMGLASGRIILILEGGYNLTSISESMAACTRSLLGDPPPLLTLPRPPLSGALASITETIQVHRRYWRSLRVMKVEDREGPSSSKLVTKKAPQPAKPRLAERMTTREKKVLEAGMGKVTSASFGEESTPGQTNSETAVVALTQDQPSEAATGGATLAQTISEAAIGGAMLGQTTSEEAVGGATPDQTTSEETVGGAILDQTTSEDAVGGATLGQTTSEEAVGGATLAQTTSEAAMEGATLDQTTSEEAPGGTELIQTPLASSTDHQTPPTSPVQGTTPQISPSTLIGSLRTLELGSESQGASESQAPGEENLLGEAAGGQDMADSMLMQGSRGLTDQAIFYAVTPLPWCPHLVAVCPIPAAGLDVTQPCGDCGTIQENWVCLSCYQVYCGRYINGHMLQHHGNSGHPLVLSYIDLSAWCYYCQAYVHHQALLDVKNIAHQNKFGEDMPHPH

Experiment [2] deals with T1, von Hippel-Lindau disease tumor suppressor/Protein deacetylase HDAC6. Nature of the experiment: Protac activity at VHL/HDAC6 in human MM1S cells measured after 6 hrs by ELISA. An outline of the steps: (§1)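 MM1S multiple myeloma cells exposed to degraders for 6 h. HDAC6 protein level was read by in-cell ELISA; dose-response ran from 1 nM to 3 μM. DC50 and Dmax were derived from the dose-response curve.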
Target sequence in this assay (Q9UBN7 whole entry): as the sequence (Q9UBN7 whole entry, looked up) above
Target sequence in this assay (P40337 whole entry): as the sequence (P40337 whole entry, looked up) above

Experiment [3] has the same target. Nature of the experiment: Protac activity at VHL/HDAC6 in human MM1S cells assessed as HDAC6 degradation at 100 nM measured after 6 hrs by Western blot analysis. A digest of the protocol:
(§2)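 MM1S cells were treated with degraders at 100 nM for 6 h. Lysates were analysed by Western blot for HDAC6 and acetylated tubulin.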
Target sequence in this assay (P40337 whole entry, looked up): as above
Target sequence in this assay (Q9UBN7 whole entry, looked up): as the sequence (Q9UBN7 whole entry, looked up) above

For experiment [4] the target is unchanged. Kind of experiment: Protac activity at VHL/HDAC6 in human MM1S cells measured after 6 hrs by ELISA relative to control. A digest of the protocol:
as §1
Target sequence in this assay (P40337 whole entry, looked up): as the sequence (P40337 whole entry, looked up) above
Target sequence in this assay (Q9UBN7 whole entry, looked up): as the sequence (Q9UBN7 whole entry, looked up) above

Experiment [5] has the same target. Nature of the experiment: Protac activity at VHL/HDAC6 in human MM1S cells assessed as increase in tubulin acetylation at 100 nM measured after 6 hrs by Western blot analysis. A digest of the protocol: as §2
(In western blotting, separated proteins are transferred to a membrane and probed.)
Target sequence in this assay (P40337 whole entry, looked up): as the sequence (P40337 whole entry, looked up) above
Target sequence in this assay (Q9UBN7 whole entry, looked up): as the sequence (Q9UBN7 whole entry, looked up) above

For experiment [6], the target named is T2, Protein cereblon/Protein deacetylase HDAC6 (Homo sapiens, UniProt Q9UBN7+Q96SW2). Nature of the experiment: Protac activity at CRBN/HDAC6 in human MM1S cells measured after 6 hrs by ELISA relative to control. A digest of the protocol:
as §1
Target sequence in this assay (Q96SW2 whole entry, looked up): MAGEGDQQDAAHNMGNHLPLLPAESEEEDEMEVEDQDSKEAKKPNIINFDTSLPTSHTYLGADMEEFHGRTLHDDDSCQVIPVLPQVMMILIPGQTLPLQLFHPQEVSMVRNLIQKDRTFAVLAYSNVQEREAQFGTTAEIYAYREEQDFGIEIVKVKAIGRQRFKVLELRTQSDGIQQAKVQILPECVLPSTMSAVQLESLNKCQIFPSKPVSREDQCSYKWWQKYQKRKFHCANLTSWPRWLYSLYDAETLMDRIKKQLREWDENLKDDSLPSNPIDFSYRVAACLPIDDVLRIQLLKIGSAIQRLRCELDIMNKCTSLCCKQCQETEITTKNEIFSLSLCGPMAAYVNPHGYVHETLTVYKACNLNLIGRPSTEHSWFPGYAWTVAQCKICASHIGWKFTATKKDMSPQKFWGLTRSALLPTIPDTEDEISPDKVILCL
Target sequence in this assay (Q9UBN7 whole entry, looked up): as the sequence (Q9UBN7 whole entry, looked up) above

Experiment [7] concerns the target T2, Protein cereblon/Protein deacetylase HDAC6. Nature of the experiment: Protac activity at CRBN/HDAC6 in human MM1S cells assessed as reduction in protein level at 100 nM after 30 mins by Western blot analysis.
Target sequence in this assay (Q96SW2 whole entry, looked up): as the sequence (Q96SW2 whole entry, looked up) above
Target sequence in this assay (Q9UBN7 whole entry, looked up): as the sequence (Q9UBN7 whole entry, looked up) above
The target is the same in experiment [8]. Kind of experiment: Protac activity at CRBN/HDAC6 in human MM1S cells measured after 6 hrs by ELISA. A digest of the protocol:
as §1
Target sequence in this assay (Q9UBN7 whole entry): as the sequence (Q9UBN7 whole entry, looked up) above
Target sequence in this assay (Q96SW2 whole entry): as the sequence (Q96SW2 whole entry, looked up) above

The target is the same in experiment [9]. Kind of experiment: Protac activity at CRBN/HDAC6 in human MM1S cells assessed as increase in tubulin acetylation at 300 nM to 1 microM after 6 hrs by Western blot analysis.
Target sequence in this assay (Q96SW2 whole entry, looked up): as above
Target sequence in this assay (Q9UBN7 whole entry, looked up): as the sequence (Q9UBN7 whole entry, looked up) above
The target is the same in experiment [10]. Kind of experiment: Protac activity at CRBN/HDAC6 in human MM1S cells assessed as reduction in protein level at 100 nM after 4 hrs by Western blot analysis.
Target sequence in this assay (Q96SW2 whole entry, looked up): as the sequence (Q96SW2 whole entry, looked up) above
Target sequence in this assay (Q9UBN7 whole entry, looked up): as the sequence (Q9UBN7 whole entry, looked up) above
Experiment [11] addresses T3, Protein cereblon/Protein deacetylase HDAC6 (Mus musculus, UniProt Q9Z2V5+Q8C7D2).
T3 sequence (Q9Z2V5 whole entry): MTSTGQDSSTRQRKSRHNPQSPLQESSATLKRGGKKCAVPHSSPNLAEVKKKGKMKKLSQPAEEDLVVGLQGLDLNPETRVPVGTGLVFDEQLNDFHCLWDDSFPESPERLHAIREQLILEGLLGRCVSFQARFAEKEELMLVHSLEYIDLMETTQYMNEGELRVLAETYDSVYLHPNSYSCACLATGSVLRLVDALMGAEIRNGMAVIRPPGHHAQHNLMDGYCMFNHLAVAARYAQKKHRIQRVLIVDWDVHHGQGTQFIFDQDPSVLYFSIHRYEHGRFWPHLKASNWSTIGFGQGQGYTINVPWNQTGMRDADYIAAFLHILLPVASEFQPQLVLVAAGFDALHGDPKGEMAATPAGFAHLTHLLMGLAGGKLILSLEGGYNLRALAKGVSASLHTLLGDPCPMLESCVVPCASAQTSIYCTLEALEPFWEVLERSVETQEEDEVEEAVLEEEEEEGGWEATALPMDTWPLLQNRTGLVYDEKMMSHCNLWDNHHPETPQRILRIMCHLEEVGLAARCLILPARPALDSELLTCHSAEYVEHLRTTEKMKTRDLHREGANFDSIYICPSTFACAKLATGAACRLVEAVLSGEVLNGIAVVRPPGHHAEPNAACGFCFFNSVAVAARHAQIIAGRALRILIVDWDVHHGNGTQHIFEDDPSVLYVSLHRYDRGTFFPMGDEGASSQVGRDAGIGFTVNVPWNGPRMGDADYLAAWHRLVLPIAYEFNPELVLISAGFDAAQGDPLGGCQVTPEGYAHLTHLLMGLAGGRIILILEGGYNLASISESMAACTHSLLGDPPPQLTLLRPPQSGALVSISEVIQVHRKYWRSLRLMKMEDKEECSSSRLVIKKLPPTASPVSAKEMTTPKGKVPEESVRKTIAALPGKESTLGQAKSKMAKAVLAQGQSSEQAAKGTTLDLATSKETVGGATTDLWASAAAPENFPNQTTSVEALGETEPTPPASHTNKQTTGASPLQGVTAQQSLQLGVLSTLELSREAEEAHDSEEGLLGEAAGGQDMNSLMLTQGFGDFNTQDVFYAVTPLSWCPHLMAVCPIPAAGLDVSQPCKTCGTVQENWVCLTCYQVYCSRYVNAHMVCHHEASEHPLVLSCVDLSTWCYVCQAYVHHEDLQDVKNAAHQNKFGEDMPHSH
T3 sequence (Q8C7D2 whole entry): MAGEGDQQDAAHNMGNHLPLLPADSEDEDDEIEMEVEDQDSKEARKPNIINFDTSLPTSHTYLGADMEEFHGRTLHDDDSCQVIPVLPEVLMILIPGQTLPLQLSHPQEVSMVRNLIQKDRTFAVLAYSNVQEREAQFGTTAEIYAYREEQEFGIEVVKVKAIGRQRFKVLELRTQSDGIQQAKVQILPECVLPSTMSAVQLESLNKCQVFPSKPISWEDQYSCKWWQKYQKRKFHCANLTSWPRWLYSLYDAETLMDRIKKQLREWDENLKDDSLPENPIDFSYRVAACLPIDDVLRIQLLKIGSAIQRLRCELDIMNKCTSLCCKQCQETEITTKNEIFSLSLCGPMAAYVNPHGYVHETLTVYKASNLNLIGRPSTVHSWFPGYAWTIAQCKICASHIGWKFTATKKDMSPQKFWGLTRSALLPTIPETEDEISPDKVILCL
Kind of experiment: Protac activity at CRBN/HDAC6 in mouse 4935 cells assessed as HDAC6 degradation after 6 hrs by Western blot analysis. An outline of the steps: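 Mouse 4935 cells were treated with degraders for 6 h, then analysed by Western blot for HDAC6 and acetylated tubulin.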

Experiment [12] concerns the target Protein cereblon/Protein deacetylase HDAC6 (Mus musculus) (UniProt Q9Z2V5+Q8C7D2). Nature of the experiment: Protac activity at CRBN/HDAC6 in mouse 4935 cells assessed as HDAC6 degradation after 6 hrs by relative to control. A digest of the protocol:
(§3)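 Mouse 4935 cells were treated with degrader for 6 h, and HDAC6 level was measured by in-cell ELISA.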

The target in experiment [13] is T3, Protein cereblon/Protein deacetylase HDAC6. Kind of experiment: Protac activity at CRBN/HDAC6 in mouse 4935 cells assessed as HDAC6 degradation after 6 hrs by ELISA. A digest of the protocol: as §3

Take `CCCCN(Cc1ccc(C(=O)NO)cc1)C(=O)Nc1ccc(OCCCCCn2cc(CCCCC(=O)N[C@H](C(=O)N3C[C@H](O)C[C@H]3C(=O)NCc3ccc(-c4scnc4C)cc3)C(C)(C)C)nn2)cc1`: in experiment [1], the outcome was Active.

On to `CCCCN(Cc1ccc(C(=O)NO)cc1)C(=O)Nc1ccc(OCCCn2cc(CCCCC(=O)N[C@H](C(=O)N3C[C@H](O)C[C@H]3C(=O)NCc3ccc(-c4scnc4C)cc3)C(C)(C)C)nn2)cc1`, for which the outcome in experiment [1] was Active.

Take `CCCCN(Cc1ccc(C(=O)NO)cc1)C(=O)Nc1ccc(OCCCCCCCCCCCCn2cc(CCCCC(=O)N[C@H](C(=O)N3C[C@H](O)C[C@H]3C(=O)NCc3ccc(-c4scnc4C)cc3)C(C)(C)C)nn2)cc1`: the outcome in experiment [1] and in [3] was Active. The DC50 in [2] turned out to be 11 nM. In [4], the Emax is 89%.

For `CCCCN(Cc1ccc(C(=O)NO)cc1)C(=O)Nc1ccc(OCCn2cc(CCCCC(=O)N[C@H](C(=O)N3C[C@H](O)C[C@H]3C(=O)NCc3ccc(-c4scnc4C)cc3)C(C)(C)C)nn2)cc1`, the result in [1] was Active.

For `CCCCN(Cc1ccc(C(=O)NO)cc1)C(=O)Nc1ccc(OCCCCCCCCn2cc(CCCCC(=O)N[C@H](C(=O)N3C[C@H](O)C[C@H]3C(=O)NCc3ccc(-c4scnc4C)cc3)C(C)(C)C)nn2)cc1`, the outcome in [1] and in experiment [3] was Active.

Turning to `CCCCN(Cc1ccc(C(=O)NO)cc1)C(=O)Nc1ccc(OCCCCCCCn2cc(CCCCC(=O)N[C@H](C(=O)N3C[C@H](O)C[C@H]3C(=O)NCc3ccc(-c4scnc4C)cc3)C(C)(C)C)nn2)cc1`, in experiment [1], the outcome was Active.

As for `CCCCN(Cc1ccc(C(=O)NO)cc1)C(=O)Nc1ccc(OCCCCCCn2cc(CCCCC(=O)N[C@H](C(=O)N3C[C@H](O)C[C@H]3C(=O)NCc3ccc(-c4scnc4C)cc3)C(C)(C)C)nn2)cc1`, in experiment [1], the result was Active.

In the case of `CCCCN(Cc1ccc(C(=O)NO)cc1)C(=O)Nc1ccc(OCCCCCCCCCCn2cc(CCCCC(=O)N[C@H](C(=O)N3C[C@H](O)C[C@H]3C(=O)NCc3ccc(-c4scnc4C)cc3)C(C)(C)C)nn2)cc1`, the outcome in experiment [1], in experiment [5] and in experiment [3] was Active.

For the compound `CCCCN(Cc1ccc(C(=O)NO)cc1)C(=O)Nc1ccc(OCCCCCn2cc(CNc3cccc4c3C(=O)N(C3CCC(=O)NC3=O)C4=O)nn2)cc1` (stereo unspecified), the Emax in experiment [6] amounted to 86%; in [12], 45%. The result in experiment [7], in experiment [9] and in experiment [10] was Active. Also, the DC50 was determined as 2.2 nM in experiment [8], 360 nM in experiment [11] and 18 nM in [13].

As to `CCCCN(Cc1ccc(C(=O)NO)cc1)C(=O)Nc1ccc(OCCCCn2cc(CCCCC(=O)N[C@H](C(=O)N3C[C@H](O)C[C@H]3C(=O)NCc3ccc(-c4scnc4C)cc3)C(C)(C)C)nn2)cc1`, the result in experiment [1] was Active.

For `CCCCN(Cc1ccc(C(=O)NO)cc1)C(=O)Nc1ccc(OCCCCCCCCCn2cc(CCCCC(=O)N[C@H](C(=O)N3C[C@H](O)C[C@H]3C(=O)NCc3ccc(-c4scnc4C)cc3)C(C)(C)C)nn2)cc1`, the outcome in experiment [1], in experiment [5] and in experiment [3] was Active.
